# Compound activity as filed in PubChem BioAssay.
# Sampled rows, rich in hits. Any-hit rate of the full collection: about 2.2%.
# Exocytosis inh = blocks lytic granule exocytosis | actives 0.66% (n = 360,000) | inhibition, % at 10 µM | TALL-104 LAMP-1 surface exposure, flow cytometry; cells stimulated with thapsigargin and PMA;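 active means inhibition above about 55%, limit read from the data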
# PfG6PD inh = PfG6PD (Plasmodium falciparum) enzyme inhibition; inhibition, % at 20 µM; AID 504690; PfGluPho enzyme, NADPH resazurin-diaphorase fluorescence; actives 0.78% (n = 350,000);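 active means inhibition reaching at least a set limit at 20 µM in the primary screen, cut at about 59% in these data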;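 further: 0% = DMSO wells with substrate and 100% = DMSO wells lacking glucose-6-phosphate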
# HKDC1 inh = HKDC1 (human) hexokinase inhibition; Q2TB90; recombinant HKDC1, G6PDH/diaphorase resazurin coupled fluorescence; inhibition, % at 20 µM; actives 0.16% (n = 340,000); AID 493160;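 active means inhibition above about 35% when tested at 20 µM, limit read from the data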;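 further: plate controls were DMSO wells with enzyme for no effect and DMSO wells lacking enzyme for full effect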
# Target sequence (Q2TB90 whole entry, looked up): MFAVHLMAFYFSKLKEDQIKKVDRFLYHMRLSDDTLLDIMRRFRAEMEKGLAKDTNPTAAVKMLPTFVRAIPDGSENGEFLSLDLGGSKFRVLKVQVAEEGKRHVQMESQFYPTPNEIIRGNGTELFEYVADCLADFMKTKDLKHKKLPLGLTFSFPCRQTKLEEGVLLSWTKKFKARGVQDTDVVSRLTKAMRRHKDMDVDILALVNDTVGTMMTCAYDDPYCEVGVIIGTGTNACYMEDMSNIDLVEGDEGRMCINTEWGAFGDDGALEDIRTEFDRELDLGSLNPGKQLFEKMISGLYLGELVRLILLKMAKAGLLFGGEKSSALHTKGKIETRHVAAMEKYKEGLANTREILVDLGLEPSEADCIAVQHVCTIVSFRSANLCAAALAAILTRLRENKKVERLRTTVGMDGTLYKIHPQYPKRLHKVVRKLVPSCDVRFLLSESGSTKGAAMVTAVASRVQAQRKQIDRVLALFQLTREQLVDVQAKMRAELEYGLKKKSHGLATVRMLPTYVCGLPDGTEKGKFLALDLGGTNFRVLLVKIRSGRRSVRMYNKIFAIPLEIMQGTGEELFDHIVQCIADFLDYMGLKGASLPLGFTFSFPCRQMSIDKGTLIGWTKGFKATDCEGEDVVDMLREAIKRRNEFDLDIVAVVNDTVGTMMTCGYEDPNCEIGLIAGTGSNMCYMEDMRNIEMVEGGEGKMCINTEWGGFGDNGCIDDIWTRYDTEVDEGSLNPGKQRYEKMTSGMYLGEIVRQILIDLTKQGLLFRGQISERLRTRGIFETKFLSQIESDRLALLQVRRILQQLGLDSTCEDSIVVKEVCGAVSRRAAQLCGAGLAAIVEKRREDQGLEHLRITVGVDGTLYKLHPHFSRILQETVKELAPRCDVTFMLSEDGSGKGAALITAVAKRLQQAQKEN
#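 Test system: recombinant HKDC1 (HK5) hexokinase enzyme, produced in-house; Amount: enzyme 5 µg/mL final; Buffer or medium: Tris pH 8.0 buffer with MgCl2, Tween-20, BSA, BME; Reagent: glucose and ATP substrates; Doses: 20 µM test compound, 1% DMSO; Incubation: 90 min reaction incubation at room temperature, dark; Detection: resorufin fluorescence at 613 nm.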
# ABHD5 PLIN5 PPI = inhibitors of human ABHD5-perilipin-5 interaction | inhibition, % at 4 µM | Q00G26+Q8WTS1 | Split G. princeps luciferase complementation, luminescence, 4 h | actives 0.78% (n = 360,000) | AID 602281;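 active means inhibition above the mean inhibition across every tested compound plus 3 SD, cut at about 22% in these data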;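 further: 0% = DMSO only wells and the 100% control is not disclosed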
# Exocytosis CP01 = lytic granule exocytosis inhibition; TALL-104 cells, LAMP-1 externalization, flow cytometry; stimulated with PMA plus thapsigargin; actives 11% (n = 1,500); shares compounds with Exocytosis inh; inhibition, % at 10 µM; in the data active means inhibition above about 60%;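 further: 0% = stimulated vehicle wells and 100% = unstimulated wells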
# Numbers without * were called inactive; . = no result shown.
SMILES,Exocytosis inh,PfG6PD inh,HKDC1 inh,ABHD5 PLIN5 PPI,Exocytosis CP01
Cc1cc(C)nc(Nc2n[nH]c(-c3ccc(N)cc3)n2)n1,-2,-8,-2,5,.
CCCCc1ccc(NC(=O)CSc2nc(=O)n(CCN(CC)CC)c3c2CCCC3)cc1,82*,3,0,10,-2
CCOC(=O)c1cnc2ccc(OCC)cc2c1N(C)Cc1ccccc1,102*,6,-1,-5,79*
Cc1cc(C)nc(NC(=S)NC(=O)c2ccccc2F)n1,0,4,-6,0,.
CC(C)(C)OC(=O)N1CCCC(C(=O)Nc2ccc(C(=O)N3CCOCC3)cc2)C1 (stereo not given),4,5,-6,8,.
CN1CCN(C(=O)Nc2ccc3c(c2)N(C)C(=O)c2ccccc2S3)CC1,-1,-8,-5,-11,.
O=C(NNC(=O)c1ccncc1)NC1CCCCC1,7,-15,-7,11,.
N#CCCn1cc(/C=N/O)c(-c2ccc(F)cc2)n1,0,-5,6,1,.
Cc1ccc(C(=O)Nc2ccc3nc(C)sc3c2)s1,-1,-3,-2,-5,.
CCOC(=O)C1(Cc2cccc(OC)c2)CCN(C/C=C/c2ccccc2)CC1,64*,-2,-9,1,-12
COc1ccc(N(CC(=O)NCCSc2ccccn2)S(=O)(=O)c2ccccc2)c(OC)c1,65*,4,-1,2,101*
COc1ccccc1N(CC(=O)NCc1ccccc1C)S(=O)(=O)c1ccc(C)cc1,63*,12,-2,-4,-13
N#Cc1nc(-c2ccc(OCc3ccccc3)cc2)oc1NCCCn1ccnc1,81*,13,2,4,33
COc1ccc2oc(=N)c(-c3nnc4n3CCCCC4)cc2c1,56*,10,-2,-4,-13
COc1ccccc1CNc1ccc2nnc(CCNC(=O)c3ccccc3)n2n1,-5,12,-1,2,.
CCCCCCCCN1C(=O)[C@H](CC(=O)NCCCOCCCC)C[C@@]2(C(=O)OCC)CCCC=C12,76*,.,.,9,52
Cc1cc(C)c2sc(N(CCCN(C)C)C(=O)c3ccc(S(=O)(=O)N4CCCc5ccccc54)cc3)nc2c1,58*,14,0,11,47
O=C(CN1CCN(S(=O)(=O)N2CCOCC2)CC1)Nc1cc(Cl)ccc1Cl,-17,-18,-5,1,.
CCn1c2c(c3cc(OCC(C)C)ccc31)CCCC2=O,58*,22,-3,0,-4
C#CCOCCOCCOCCNc1nc(N2CCN(C(=O)[C@H](CCCCN)n3cc(CC(C)O)nn3)CC2)nc(N2CCN(C(=O)[C@H](Cc3ccc(O)cc3)n3cc(CCO)nn3)CC2)n1 (stereo not given in full),-2,-5,-1,1,.
NC(Cc1ccc(Cl)cc1)c1csc(Nc2ccc(C(=O)c3ccccc3)cc2)n1 (stereo not given),58*,.,.,-5,10
Cc1ccc(C(CC(=O)c2ccc(Cl)cc2)C(=O)O)cc1 (stereo not given),-1,4,-7,0,.
CCOC(=O)C1CCN(Cc2c(O)ccc3ccccc23)CC1,3,27,12,0,.
CCOC(=O)Cn1c(=O)oc2cc(S(=O)(=O)N(C)c3ccc(OC)cc3)ccc21,59*,2,-3,1,-4
Nc1nc2ccccc2[nH]1,-2,-2,-3,7,.
SMILES,Exocytosis inh,PfG6PD inh,HKDC1 inh,ABHD5 PLIN5 PPI,Exocytosis CP01
O=C(COc1ccc(Br)cc1CNCCc1ccccc1)NCc1ccccc1,67*,-1,-6,14,-2
COC(=O)c1ccc(/C=C/C(=O)c2cccc(OC)c2)cc1,14,-6,24,14,.
CCn1c(=O)c2cc(C(=O)NCCC(C)C)sc2c2ccccc21,71*,-2,-1,-1,-8
COc1ccc(CCN2CC(C(=O)NCCc3cnn(C)c3)CCC2=O)cc1 (stereo not given),-1,-14,-1,6,.
CCC(C(=O)NCCc1ccc(C)cc1)n1nc(C)c2c(C)n(-c3ccccc3)nc2c1=O (stereo not given),86*,12,4,-15,-4
CC1CC(C)CN(CCCNC(=O)CN2C(=O)COc3ccc(S(=O)(=O)N4CCOCC4)cc32)C1 (stereo not given),-2,3,-5,0,.
Cc1nc2oc3c(NCc4ccccc4)ncnc3c2c2c1COC(C)(C)C2,-2,19,26,-2,.
NC(=O)C1(Nc2ccc(Cl)cc2)CCCC1,12,7,-5,1,.
C[C@H](NC(=O)Nc1ccc2c(c1)OCCO2)C(=O)O,101*,-9,0,6,-16
COc1ccc(C(C)=O)cc1COC(=O)c1cc2ccccc2cc1O,91*,15,-1,0,-5
